97 compounds from ChEMBL document CHEMBL4513216, “Probing the Open Global Health Chemical Diversity Library for Multistage-Active Starting Points for Next-Generation Antimalarials” (ACS Infect Dis, 2020) can be followed below.

The data set is described as follows: Toxicity liver stage against HepG2, at 10uM. The data set is classed as cell-based. As to conditions: human, HepG2-A16-CD81EGFP cells; read-out: INHIBITION
On the set-up: test concentration 10 uM, cell line HepG2-A16-CD81EGFP. The procedure, abridged: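 Uninfected HepG2-A16-CD81EGFP cells, 3 × 10^3 per well, 1536-well, plated on prespotted compound at 10 μM final, parasite-free screening media added to match infected plates; puromycin 10 μM positive, DMSO 0.5% negative; run in parallel with 48 h PbLuc assay at 37 °C, 5% CO2; viability by CellTiter-Glo luminescence, normalized to controls.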
In the case of `CO[C@H]1CN(C(=O)c2ccc[nH]2)[C@@H]2COC[C@H]12`, the cytotoxicity at 10 µM was -6.04%.
As for `Cc1ccc(Cl)cc1NCc1nc2n(n1)CCCCC2`, the figure is 5.89%.
Turning to `CCC1(c2ccc(NS(=O)(=O)N(C)C)cc2)CCC(=O)NC1=O` (configuration not stated), the cytotoxicity at 10 µM was -7.19%.
`Cc1[nH]ncc1C(=O)N1CCCC1c1noc(C2CC2)n1` (configuration not stated): the cytotoxicity at 10 µM was -18.1%.
Turning to `CSCCCNC(=O)Nc1cccc(-c2nccn2C)c1`, the cytotoxicity at 10 µM was -6.25%.
As for `COCc1nc(CN2CCOC(CNc3cccnn3)C2)cs1` (configuration not stated), the figure is -4.71%.
As for `Cc1noc(C)c1CN1C[C@H](OCC(=O)N(C)C)[C@H]2OCCC[C@H]21`, the figure is 8.34%; as for `COc1cc(NC(=O)NC2CCOCC2)ccc1N1CCOC1=O`, -4.59%.
Regarding `Cc1ccc(C2COCCN2C(=O)c2ccc(CN(C)C)cc2)o1` (configuration not stated), the cytotoxicity at 10 µM is 0.692%.
As for `c1coc(CN2CCCn3c(nnc3Cn3cccn3)C2)c1`, the figure is -0.945%; as for `Cn1cc(CN2CCCC(CCc3ccccc3C(F)(F)F)C2)cn1` (configuration not stated), -4.24%; as for `O=S(=O)(c1cccs1)N1CC[C@H](O)[C@@H]1Cc1ccncc1`, 3.19%.
As for `O=C(c1cnccn1)N1C[C@@H]2CN(Cc3cccnc3)CCO[C@@H]2C1`, the figure is 2.89%.
As for `CCNc1cc2c(nn1)CCN(C(=O)Cc1noc3ccccc13)C2`, the figure is -7.42%.
In the case of `CCNc1nc(-c2cccnc2)c(-c2ccnc(NS(C)(=O)=O)n2)s1`, the cytotoxicity at 10 µM is -12.3%.
As for `CCCN1CCCN(CCCOc2cccc(C#N)c2)CC1`, the figure is 18%; as for `O=C(Nc1nccs1)NC1CCN(CC2CCCC2)CC1`, -8.07%; as for `CN(C)C(=O)COCC1CN(Cc2ccoc2)Cc2nnn(C)c21` (configuration not stated), 1.81%.
As for `COCCn1ccnc1C1CCN(C(=O)CSc2nnc(C)s2)CC1`, the cytotoxicity at 10 µM turned out to be 5.4%.
As for `O=C(NCCc1c[nH]cn1)c1ccc(S(=O)(=O)NC2CCCC2)cc1`, the figure is -7.2%; as for `Cc1nc(N(C)C)nc2c1COCC21CCN(C(=O)NC(C)C)C1` (configuration not stated), -13%.
As for `Cc1noc(C)c1CC(=O)NCC(CC(C)C)N1CCOCC1` (configuration not stated), the figure is -40.6%.
As for `CN(c1ncc(S(N)(=O)=O)s1)C1CCc2ccccc21` (configuration not stated), the figure is -1.62%; as for `CC(CN1CCOCC1)NC(=O)NCc1ccoc1` (configuration not stated), -5.52%; as for `Cc1ncsc1C(=O)NC1CCN(CCC(=O)Nc2ccccc2)CC1`, -1.39%.
`O=C(NC1CCCC1)[C@@H]1C[C@@H]2CCN(Cc3ccoc3)C[C@H]2O1`: the cytotoxicity at 10 µM is -110%.
As for `CC1(C)CCN1C(=O)c1cc(F)cc2[nH]cnc12`, the figure is -7.09%; as for `CC(C)N(CC(N)=O)Cc1cccc(C(F)(F)F)c1`, 0.292%.
As for `CCc1ccc(C2CCCN2C(=O)NCC(=O)NCC(C)C)o1` (configuration not stated), the figure is 17.7%; as for `CCS(=O)(=O)N1Cc2cncn2CC(C(=O)NCC2CC2)C1` (configuration not stated), -97.6%.
As for `CSc1nccc(N2CCC3(CCCN(CCc4ccccc4)C3)C2)n1` (configuration not stated), the figure is 16.2%; as for `CCc1c(C)n(CCOC)c2nc3ccccc3n2c1=O`, -0.277%.
As to `O=C(Cc1csc(-c2ccccn2)n1)NCCCN1CCCCCC1=O`, the cytotoxicity at 10 µM was 1.16%.
As for `OC(COCc1ccc(Cl)cc1)CN1CCC(c2ccn[nH]2)CC1` (configuration not stated), the figure is -7.21%; as for `CN1CCCC(c2nccnc2-c2cccc(C(F)(F)F)c2)C1` (configuration not stated), 7.75%.
As for `CC(=O)N(C)CC(=O)Nc1cccc(N2CCN(CC3CC3)CC2)c1`, the figure is 1.75%; as for `Cc1nc(S(=O)(=O)NCCC(=O)NCc2ccc(C#N)cc2)cn1C`, 5.17%; as for `CCc1ccccc1NC(=O)NCc1nnc(SC)n1C`, 3.73%.
Consider `COCC(=O)N1CCC2(CCC(C(=O)N3CCCC3)O2)CC1` (configuration not stated), for which the cytotoxicity at 10 µM was -1.63%.
As for `c1cc(CN2CCCn3nnc(COCC4CC4)c3C2)ccn1`, the figure is -113%; as for `Cc1cnn(C2CCCN(C(=O)Cn3ccc(=O)n(C)c3=O)C2)c1` (configuration not stated), 1.99%.
As for `Cc1ccc(-c2ccnc(N(C)CC3CCCN3C)n2)c(C)n1` (configuration not stated), the figure is -9.66%; as for `Cc1cnn(CC2CCCCN2C(=O)c2ccc3nncn3c2)c1` (configuration not stated), -8.66%; as for `O=C(O)c1cccnc1CN(Cc1ccsc1)C1CC1`, 3.7%.
As for `Cc1nc(Nc2ccccn2)cc(C2CCCN2C2CCOCC2)n1` (configuration not stated), the figure is -18.1%.
Turning to `O=c1c2c[nH]c(N3CCOCC3)nc-2cn1C1CCS(=O)(=O)C1` (configuration not stated), the cytotoxicity at 10 µM was found to be 3.41%.
For the compound `CN1CCN(C2CCN(Cc3ccc(Cl)s3)CC2)C1=O`, the cytotoxicity at 10 µM was determined as 11.2%.
As to `Cc1ccc(N2CCC(NC(C)c3ccc(C)o3)CC2)nc1` (configuration not stated), the cytotoxicity at 10 µM is -6.59%.
As for `COc1ccc(Cl)cc1NC(=O)CCC1CCCN(Cc2ncon2)C1` (configuration not stated), the figure is -4.18%.
As for `COc1ccc(NC(C)C(=O)N2CCCC2)cn1` (configuration not stated), the figure is -4.96%; as for `Cc1noc(C)c1C(=O)N1C[C@@H]2CC[C@H]1CN(c1cnccn1)C2`, 8.32%; as for `CNS(=O)(=O)CC1CCCN1c1ccc(Cl)cn1` (configuration not stated), 7.6%.
Turning to `CCc1noc(C)c1C(=O)N1CCCC1c1c(C)nn(C)c1OC` (configuration not stated), the cytotoxicity at 10 µM is -12.1%.
As for `Cc1ccccc1-c1cc(NC(=O)CC(C)C)n(CCO)n1`, the figure is 7.47%.
As for `CCn1nc2c(cc1=O)CN(CC(=O)Nc1nccs1)CC2`, the figure is -4.74%.
As for `O=C(CCN1CCc2ccccc21)N1C[C@@H](O)[C@H](N2CCCC2)C1`, the figure is -17.8%.
Turning to `O=C(Cc1csc(-c2ccco2)n1)N1CCN(c2cnccn2)CC1`, the cytotoxicity at 10 µM is 0.0241%.
As for `O=C1OCCN1Cc1ncnn1Cc1c(F)cccc1Cl`, the figure is -1.26%; as for `Cc1noc([C@@]23CCO[C@@H]2CCN(C(=O)CN(C)C)C3)n1`, 10.1%.
For the compound `CN(C)C(=O)N1C[C@H]2CN(Cc3cccc(F)c3)C(=O)[C@H]2C1`, the cytotoxicity at 10 µM is 4.61%.
As for `Cn1ccnc1CN1CCC2(COCCN(Cc3ccsc3)C2)C1` (configuration not stated), the figure is -9.81%.
As to `O=C(c1ccoc1)N1CCc2ncnc(NCc3ccccn3)c2CC1`, the cytotoxicity at 10 µM turned out to be 0.224%.
As for `CN1CCOC(C(=O)N2CCOC3(CCCC3)C2)C1` (configuration not stated), the figure is 7.28%.
As to `O=C(C1CCN(c2snc3ccccc23)CC1)N1CCCCCC1`, the cytotoxicity at 10 µM came out at 11.7%.
As for `COCC(c1cccc(C(F)(F)F)c1)N(C)C(=O)c1ccccn1` (configuration not stated), the figure is -12%; as for `Cc1nc(C)n(C2CCCN(C(=O)Cc3n[nH]c4ccccc34)C2)n1` (configuration not stated), -11.7%.
As for `COc1ccc(S(=O)(=O)NC(=O)COC2CCCCC2)cc1`, the figure is -1.64%.
As for `CC(=O)c1cccc(OCCCC(=O)NCC2CCCN2C)c1` (configuration not stated), the figure is 0.71%; as for `O=S(=O)(c1cn[nH]c1)N1CCC(O)(CN2CCC(F)(F)CC2)C1` (configuration not stated), 5.92%; as for `CCOCC1CN(c2ncccn2)Cc2cnn(CC3CCOCC3)c21` (configuration not stated), 2.97%.
On to `Cn1ccnc1CN1CCCC(CO)(CCc2ccccc2)C1` (configuration not stated), for which the cytotoxicity at 10 µM is -3.36%.
As to `COCCN1CCC2(CC1)CN(C(=O)Cc1cccnc1)CCO2`, the cytotoxicity at 10 µM is -9.43%.
As for `CN1C(=O)Cc2cc(-c3csc(CCN4CCOC4=O)n3)ccc21`, the figure is -11.5%; as for `O=S(=O)(N1CCN(CC2CC2)CC1)N1CCCC1c1ccco1` (configuration not stated), 1.24%.
For `Cc1nsc(N2CCCN(C(=O)c3ccc4[nH]ccc4c3)CC2)n1`, the cytotoxicity at 10 µM worked out at 0.997%.
As for `CC(C)(O)CCc1ccc(C(=O)N2Cc3cnn(CCO)c3C2)cc1`, the cytotoxicity at 10 µM was determined as 2.69%.
`Cc1ccc(N2CCC(c3nccn3Cc3cscn3)CC2)nn1`: the cytotoxicity at 10 µM was -12.8%.
In the case of `Cc1cccnc1C(NC(=O)CNC(=O)c1ccoc1C)C(C)C` (configuration not stated), the cytotoxicity at 10 µM was 2.45%.
On to `CC(C)NC(=O)[C@H](C)NC(=O)N1CCN(c2ccc(Cl)cc2)CC1`, for which the cytotoxicity at 10 µM was 0.592%.
As for `CN1CCCN(c2ncnc(N3CCOCC3)c2N)CC1`, the figure is 1.08%; as for `CCC1=N[C@@]2(CC[C@@H]3CN(C(=O)NCc4ccccc4)C[C@@H]32)C(=O)N1`, -10.3%.
As for `O=C(C1CCCC1)N1CC2(CCN(C3COC3)C2)Cc2ccccc21` (configuration not stated), the figure is 10.1%; as for `Brc1cnc(NCCCOC2CCOCC2)nc1`, -5.2%.
As for `CC(C)OCc1nn(CC2CC2)c2c1CN(Cc1ccco1)CC2`, the figure is -15.4%; as for `CCOCC1c2c(ncn2C(C)C)CCN1C(C)C` (configuration not stated), 10.5%; as for `O=C(Cc1ccc(-n2cnnn2)cc1)Nc1nncs1`, 5.47%.
With `O=C(NCCNC1CCCCC1)c1cccs1`, the cytotoxicity at 10 µM is -12.7%.
Consider `Cc1cc(C(N)=O)c(N2C[C@@H](C)[C@@](C)(O)C2)nc1C`, for which the cytotoxicity at 10 µM is -9.14%.
Turning to `CC(C)(NC(=O)C1CCCN(C2CCCC2)C1)c1nnc(N)s1` (configuration not stated), the cytotoxicity at 10 µM is 3.27%.
On to `CO[C@@H]1CN(S(=O)(=O)c2cn(C)cn2)[C@@H]2CCCO[C@@H]21`, for which the cytotoxicity at 10 µM is -125%.
As for `CSC1(CNC(=O)NC(C)Cc2cccc(F)c2)CCOCC1` (configuration not stated), the figure is -15.6%.
As for `CCn1cc(CNC(=O)CCn2ncc3c(Cl)cccc32)cn1`, the figure is 10.9%; as for `c1cc2c(cc1Cn1cc(C3CCOC3)nn1)CCCO2` (configuration not stated), 2.03%.
Consider `COc1ccc(OC)c(C2CCN(Cc3nc(C)n4ccccc34)C2)c1` (configuration not stated), for which the cytotoxicity at 10 µM was -8.66%.
As for `CNc1oc(COc2ccc3c(c2)OCO3)nc1C#N`, the figure is -58.3%; as for `O=C(CCOc1ccccc1)N1CCCC(n2cncn2)C1` (configuration not stated), -2.95%; as for `CCOC(=O)[C@]12CCCN(Cc3nccs3)C[C@H]1CN(C(C)=O)C2`, -2.99%.
